Reference: ChEMBL document CHEMBL1141508, “Lysinyl macrocyclic hexaoxazoles: synthesis and selective G-quadruplex stabilizing properties” (Bioorg Med Chem Lett, 2008)

Assays:
Homo sapiens = species on record: Homo sapiens; assay: Binding affinity to human d(T2AG3)4 DNA assessed as transition temperature
Summary of the method: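 UV melting of d[T2G3(T2AG3)3A] (5 μM strand) with macrocycle at 20 μM in 10 mM potassium phosphate pH 7.5, KCl added to 150 mM total K+. Absorbance read at 295 nm, 1 cm quartz cuvette; temperature raised in 0.5 °C steps with 1.5 min equilibration, absorbance averaged over 5 s at each step.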

Salmonidae = assay: Binding affinity to salmon testes DNA assessed as transition temperature
Summary of the method: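 Salmon testes DNA (15 μM base pair) melted with ligand at 15 μM in 10 mM EPPS pH 7.5, KCl added to 50 mM total K+. Absorbance followed at 260 nm in a 1 cm quartz cuvette; heating in 0.5 °C increments, 1.5 min equilibration per setting, readings averaged over 5 s.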

[1] = Cytotoxicity against human RPMI8402 cells; format: functional, cell-based; details: RPMI 8402

| Compound | T (Homo sapiens) | T (Salmonidae) | IC50 [1] |
| --- | --- | --- | --- |
| NCCCC[C@@H]1NC(=O)c2coc(n2)-c2coc(n2)-c2coc(n2)[C@H](CCCCN)NC(=O)c2coc(n2)-c2coc(n2)-c2coc1n2 | 102 °C | 79 °C |  |
| CC(C)[C@@H]1NC(=O)c2coc(n2)-c2coc(n2)-c2coc(n2)[C@H](C(C)C)NC(=O)c2coc(n2)-c2coc(n2)-c2coc1n2 [HEXAOXAZOLE DIVALINE] | 77 °C | 76.5 °C | 400 nM |
| CC(C)[C@@H]1NC(=O)c2coc(n2)-c2coc(n2)-c2coc(n2)[C@H](CCCCN(C)C)NC(=O)c2coc(n2)-c2coc(n2)-c2coc1n2 | 81 °C | 76 °C |  |
| CC(=O)NCCCC[C@@H]1NC(=O)c2coc(n2)-c2coc(n2)-c2coc(n2)[C@H](C(C)C)NC(=O)c2coc(n2)-c2coc(n2)-c2coc1n2 | 79 °C | 76.5 °C |  |
| CC(C)[C@@H]1NC(=O)c2coc(n2)-c2coc(n2)-c2coc(n2)[C@H](CCCCN)NC(=O)c2coc(n2)-c2coc(n2)-c2coc1n2 | 90 °C | 76.5 °C |  |
